Reference: ChEMBL document CHEMBL1144223, “Design, synthesis, and docking studies of novel benzopyrone derivatives as H(1)-antihistaminic agents” (Bioorg Med Chem, 2008)
pEC50: −log10 of the molar value. Where a name gives a salt, the structure may show the parent alone.

What was measured:
Assay type in all cases: functional, tissue-based
[1] = target: Histamine H1 receptor (Cavia porcellus) (UniProt P31389); assay: Antagonist activity at histamine H1 receptor in guinea pig ileum assessed as inhibition of histamine-induced contractions at 0.1 mg/ml relative to control
How it was run: (§1)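 Isolated ileum from male guinea pigs (250–400 g), killed by a blow to the skull and cervical dislocation. Segments 2–3 cm long were tied to an aerating tube and an isotonic transducer. Cumulative histamine diphosphate was added every 2 min, from the threshold concentration up to the maximal response. Contraction height was expressed as % of the maximum with saline. EC50 and Emax were compared with saline (Student's t-test, n = 5 strips, mean ± SEM).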

Histamine H1 receptor [2] = target: T1, Histamine H1 receptor (Cavia porcellus, UniProt P31389); assay: Antagonist activity at histamine H1 receptor in guinea pig ileum assessed as inhibition of histamine-induced contractions at 1.0 mg/ml; how it was run: as §1
Histamine H1 receptor [3] = target: T1, Histamine H1 receptor; assay: Antagonist activity at histamine H1 receptor in guinea pig ileum assessed as inhibition of histamine-induced contractions at 0.5 mg/ml; how it was run: as §1
[4] = target: Histamine H1 receptor (Cavia porcellus) (UniProt P31389); assay: Antagonist activity at histamine H1 receptor in guinea pig ileum assessed as inhibition of histamine-induced contractions at 0.5 mg/ml relative to control; how it was run: as §1
[5] = target: Histamine H1 receptor (Cavia porcellus) (UniProt P31389); assay: Antagonist activity at histamine H1 receptor in guinea pig ileum assessed as inhibition of histamine-induced contractions at 1.0 mg/ml relative to control; how it was run: as §1
Histamine H1 receptor [6] = target: T1, Histamine H1 receptor; assay: Antagonist activity at histamine H1 receptor in guinea pig ileum assessed as inhibition of histamine-induced contractions at 0.1 mg/ml; how it was run: as §1
[7] = target: Histamine H1 receptor (Cavia porcellus) (UniProt P31389); assay: Antagonist activity at histamine H1 receptor in guinea pig ileum assessed as inhibition of histamine-induced contractions at 5 ug/ml relative to control; how it was run: as §1
Histamine H1 receptor [8] = target: T1, Histamine H1 receptor; assay: Antagonist activity at histamine H1 receptor in guinea pig ileum assessed as inhibition of histamine-induced contractions at 5 ug/ml; how it was run: as §1

Histamine H1 receptor (Cavia porcellus), sequence (P31389 whole entry): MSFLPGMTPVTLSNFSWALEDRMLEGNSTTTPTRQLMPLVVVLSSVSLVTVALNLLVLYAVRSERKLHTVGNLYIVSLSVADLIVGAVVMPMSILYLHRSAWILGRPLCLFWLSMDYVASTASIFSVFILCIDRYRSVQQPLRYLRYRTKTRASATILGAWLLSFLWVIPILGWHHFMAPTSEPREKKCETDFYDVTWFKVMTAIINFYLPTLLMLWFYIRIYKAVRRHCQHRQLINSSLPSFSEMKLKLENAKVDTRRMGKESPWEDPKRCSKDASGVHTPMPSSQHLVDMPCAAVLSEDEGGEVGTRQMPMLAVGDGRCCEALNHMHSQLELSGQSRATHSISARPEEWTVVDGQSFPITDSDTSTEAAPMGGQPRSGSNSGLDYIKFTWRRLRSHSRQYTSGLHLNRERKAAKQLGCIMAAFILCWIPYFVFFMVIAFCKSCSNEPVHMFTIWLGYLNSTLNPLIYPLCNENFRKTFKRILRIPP
T1 sequence (P31389 whole entry): as above

Row | Compound | Emax [1] [%] | pEC50 (Histamine H1 receptor [2]) | pEC50 (Histamine H1 receptor [3]) | Emax [4] [%] | Emax [5] [%] | pEC50 (Histamine H1 receptor [6]) | Emax [7] [%] | pEC50 (Histamine H1 receptor [8])
1 | Cc1cc(=O)oc2ccc(OCC(O)CN3CCN(c4ccccc4)CC3)cc12 (centres undefined) | 100 | 7.67 | 7.80 | 95 | 60 | 7.88 |  | 
2 | Cc1cc(=O)oc2ccc(OCC(O)CN3CCCCC3)cc12 (centres undefined) | 100 | 7.58 | 7.69 | 98 | 55 | 7.76 |  | 
3 | Cc1cc(=O)oc2ccc(OCC(O)CN3CCN(C)CC3)cc12 (centres undefined) | 100 | 7.61 | 7.74 | 98 | 54 | 7.76 |  | 
4 | CN(C)CCC(c1ccccc1)c1ccccn1 (centres undefined) [PHENIRAMINE MALEATE] |  |  |  |  |  |  | 78 | 7.72
5 | CCCNCC(O)COc1ccc2c(-c3ccccc3)cc(=O)oc2c1 (centres undefined) | 100 | 7.62 | 7.75 | 100 | 53 | 7.80 |  | 
6 | CCN(CC)CC(O)COc1ccc2c(-c3ccccc3)cc(=O)oc2c1 (centres undefined) | 100 | 7.62 | 7.76 | 95 | 60 | 7.79 |  | 
7 | CCN(CC)CC(O)COc1ccc2oc(=O)cc(C)c2c1 (centres undefined) | 100 | 7.56 | 7.71 | 96 | 58 | 7.77 |  | 

Further lines, results first:

Row | Emax [1] [%] | pEC50 (Histamine H1 receptor [2]) | pEC50 (Histamine H1 receptor [3]) | Emax [4] [%] | Emax [5] [%] | pEC50 (Histamine H1 receptor [6]) | Emax [7] [%] | pEC50 (Histamine H1 receptor [8]) | Compound
8 | 100 | 7.63 | 7.80 | 94 | 60 | 7.83 |  |  | O=c1cc(-c2ccccc2)c2ccc(OCC(O)CN3CCCCC3)cc2o1 (centres undefined)
9 | 100 | 7.65 | 7.78 | 100 | 53 | 7.82 |  |  | O=c1cc(-c2ccccc2)c2ccc(OCC(O)CN3CCNCC3)cc2o1 (centres undefined)
10 | 100 | 7.70 | 7.84 | 96 | 58 | 7.86 |  |  | COc1ccccc1N1CCN(CC(O)COc2ccc3oc(=O)cc(C)c3c2)CC1 (centres undefined)
11 | 100 | 7.74 | 7.89 | 96 | 52 | 7.93 |  |  | COc1ccccc1N1CCN(CC(O)COc2ccc3c(-c4ccccc4)cc(=O)oc3c2)CC1 (centres undefined)
12 | 100 | 7.66 | 7.79 | 95 | 58 | 7.84 |  |  | O=c1cc(-c2ccccc2)c2ccc(OCC(O)CN3CCOCC3)cc2o1 (centres undefined)
13 | 100 | 7.74 | 7.86 | 94 | 54 | 7.93 |  |  | O=c1cc(-c2ccccc2)c2ccc(OCC(O)CN3CCN(c4ccccc4)CC3)cc2o1 (centres undefined)
